# Results published in PMC7383886 (Diabetes, Obesity & Metabolism, 2020).
# Tests used:
# [1] = tested on: patients with type 2 diabetes inadequately controlled on metformin; assay: Vital signs, LIBERATE 204; assay type: in vivo, human; settings: any post-baseline time point from week 2 to week 17 or at follow-up (week 23)
# [2] = tested on: patients with type 2 diabetes inadequately controlled on metformin; assay: Neutralizing antibodies, cell-based cAMP-Glo assay; assay type: in vivo, human; settings: any patient at any time
# How it was run: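 Neutralizing activity of anti-drug antibodies in patient samples was tested in a cell-based assay. Antibody-mediated inhibition of intracellular cAMP was read by cAMP-Glo luminescence; the assay was validated at a central laboratory. Patients received double-blind sc test compound or placebo.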
# [3] = tested on: patients with type 2 diabetes inadequately controlled on metformin; assay: Anti-efpeglenatide antibodies, enzyme-linked immunosorbent assay; assay type: in vivo, human; settings: log 2-expressed titre of at least 2
# How it was run: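 Anti-drug antibodies in patient blood samples were detected by ELISA with an absorbance plate read-out, validated at a central laboratory. Treatment-emergent antibodies were evaluated in the safety set of patients on double-blind sc dosing with background metformin.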
# [4] = tested on: patients with type 2 diabetes inadequately controlled on metformin; assay: Fasting plasma glucose; assay type: in vivo, human; settings: mean (SD)
# How it was run: (§1)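 Adults 18–<75 y with T2D on stable metformin (≥1500 mg/d or maximum tolerated dose) had HbA1c 53–86 mmol/mol and BMI <40. They received double-blind sc test compound or placebo (0.53 mL prefilled syringe): 4 mg weekly on days 1, 8, 15 and 22, 8 mg on day 29, then the assigned dose on days 57 and 85. Measured at baseline and week 17 in the full analysis set; change analysed by MMRM (LS means, 95.1% CIs).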
# [5] = tested on: patients with type 2 diabetes inadequately controlled on metformin; assay: HbA1c, phase 2 trial LIBERATE 204; assay type: in vivo, human
# How it was run: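 HbA1c was assessed at week 17, after 16 weeks of double-blind sc treatment on background metformin. Dosing was 4 mg weekly for 4 weeks, 8 mg on day 29, then the assigned dose every 28 days; placebo was matched. The proportion reaching HbA1c <53 mmol/mol (<7%) was compared with placebo by Fisher's exact test in the full analysis set.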
# [6] = tested on: patients with T2D who were drug-naïve or on metformin; settings: 4 mg once weekly; 12 weeks; EXCEED; cited from earlier work
# [7] = tested on: patients with type 2 diabetes inadequately controlled on metformin; assay: Treatment-emergent adverse events and hypoglycaemia, LIBERATE 204; assay type: in vivo, human
# How it was run: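 Safety set comprised all patients receiving any study drug, grouped by treatment actually received; analysed descriptively. TEAEs were adverse events starting or worsening on or after the first dose. Hypoglycaemia AEs required confirmed blood glucose <3.9 mmol/L (<70 mg/dL), coded by MedDRA 16.1. Injection-site reactions and symptomatic hypoglycaemic episodes came from patient diaries. Dosing was double-blind sc on background metformin.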
# [8] = tested on: patients with type 2 diabetes inadequately controlled on metformin; assay: Body weight, LIBERATE 204; assay type: in vivo, human; settings: mean (SD)
# How it was run: as §1
# [9] = tested on: patients with type 2 diabetes inadequately controlled on metformin; assay: Seven-point glucose profile; assay type: in vivo, human; settings: full analysis set n = 52, mean (SD)
# How it was run: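 Patients self-measured glucose with a provided glucometer for a seven-point profile: 90 min pre- and postprandial readings plus bedtime, recorded in a diary. Mean daily glucose was derived from this profile. Dosing was double-blind sc, with metformin continued: 4 mg weekly ×4, 8 mg on day 29, then the assigned monthly dose on days 57 and 85. Full analysis set; change to week 17 analysed by MMRM with 95.1% CIs.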
# [10] = 8 mg once monthly sc, safety set n = 52
# [11] = 12 mg once monthly sc, safety set n = 52
# [12] = 16 mg once monthly sc, safety set n = 53
# [13] = 8 mg once monthly sc, full analysis set n = 52
# [14] = 12 mg once monthly sc, full analysis set n = 52
# [15] = 16 mg once monthly sc, full analysis set n = 52
# [16] = overall (8, 12 and 16 mg once monthly sc), full analysis set n = 156
# [17] = overall (8, 12 and 16 mg once monthly sc), safety set n = 157
substance,measurement,setting,value
efpeglenatide,"Mean changes from baseline in heart rate, temperature, systolic blood pressure or diastolic blood pressure",[1],no meaningful mean changes
same,Neutralizing antibodies,[2],no neutralizing antibodies were detected
same,Antibody formation: Treatment-emergent (titre ≥2),[3]; [10],5 (9.6) n (%)
same,Antibody formation: Treatment-emergent (titre ≥2),[3]; [11],6 (11.5) n (%)
same,Antibody formation: Treatment-emergent (titre ≥2),[3]; [12],4 (7.5) n (%)
same,FPG at Week 17,[4]; [13],7.86 (2.28) mmol/L
same,FPG at Week 17,[4]; [14],8.09 (2.28) mmol/L
same,FPG at Week 17,[4]; [15],7.76 (1.93) mmol/L
same,FPG at Week 17,[4]; [16],7.90 (2.16) mmol/L
same,Patients with HbA1c <53 mmol/mol (7%) at Week 17,[5]; [13],26 (50.0) n (%)
same,Patients with HbA1c <53 mmol/mol (7%) at Week 17,[5]; [14],26 (50.0) n (%)
same,Patients with HbA1c <53 mmol/mol (7%) at Week 17,[5]; [15],24 (46.2) n (%)
same,Patients with HbA1c <53 mmol/mol (7%) at Week 17,[5]; [16],76 (48.7) n (%)
same,HbA1c reduction from baseline compared with once-daily liraglutide,[6],non‐inferior
same,Any TEAE,[7]; [10],43 (82.7) n (%)
same,Any TEAE leading to discontinuation,[7]; [10],6 (11.5) n (%)
same,Injection-site reaction,[7]; [10],4 (7.7) n (%)
same,SAEs: Any,[7]; [10],0 (0.0) n (%)
same,SAEs: GI disorders,[7]; [10],0 (0.0) n (%)
same,"SAEs: Injury, poisoning and procedural complications",[7]; [10],0 (0.0) n (%)
same,"SAEs: Neoplasms: benign, malignant and unspecified",[7]; [10],0 (0.0) n (%)
same,SAEs: Nervous system disorders,[7]; [10],0 (0.0) n (%)
same,SAEs: Psychiatric disorders,[7]; [10],0 (0.0) n (%)
same,TEAE: Diarrhoea,[7]; [10],9 (17.3) n (%)
same,TEAE: GI disorders,[7]; [10],26 (50.0) n (%)
same,TEAE: Nausea,[7]; [10],14 (26.9) n (%)
same,TEAE: Vomiting,[7]; [10],8 (15.4) n (%)
same,Any TEAE,[7]; [11],43 (82.7) n (%)
same,Any TEAE leading to discontinuation,[7]; [11],7 (13.5) n (%)
same,Injection-site reaction,[7]; [11],4 (7.7) n (%)
same,SAEs: Any,[7]; [11],5 (9.6) n (%)
same,SAEs: GI disorders,[7]; [11],1 (1.9) n (%)
same,"SAEs: Injury, poisoning and procedural complications",[7]; [11],1 (1.9) n (%)
same,"SAEs: Neoplasms: benign, malignant and unspecified",[7]; [11],1 (1.9) n (%)
same,SAEs: Nervous system disorders,[7]; [11],1 (1.9) n (%)
same,SAEs: Psychiatric disorders,[7]; [11],1 (1.9) n (%)
same,TEAE: Diarrhoea,[7]; [11],8 (15.4) n (%)
same,TEAE: GI disorders,[7]; [11],29 (55.8) n (%)
same,TEAE: Nausea,[7]; [11],24 (46.2) n (%)
same,TEAE: Vomiting,[7]; [11],13 (25.0) n (%)
same,Any TEAE,[7]; [12],43 (81.1) n (%)
same,Any TEAE leading to discontinuation,[7]; [12],8 (15.1) n (%)
same,Injection-site reaction,[7]; [12],2 (3.8) n (%)
same,SAEs: Any,[7]; [12],3 (5.7) n (%)
same,SAEs: GI disorders,[7]; [12],0 (0.0) n (%)
same,"SAEs: Injury, poisoning and procedural complications",[7]; [12],1 (1.9) n (%)
same,"SAEs: Neoplasms: benign, malignant and unspecified",[7]; [12],1 (1.9) n (%)
same,SAEs: Nervous system disorders,[7]; [12],1 (1.9) n (%)
same,SAEs: Psychiatric disorders,[7]; [12],0 (0.0) n (%)
same,TEAE: Diarrhoea,[7]; [12],11 (20.8) n (%)
same,TEAE: GI disorders,[7]; [12],31 (58.5) n (%)
same,TEAE: Nausea,[7]; [12],23 (43.4) n (%)
same,TEAE: Vomiting,[7]; [12],17 (32.1) n (%)
same,Hypoglycaemia TEAEs (blood glucose ≤3.9 mmol/L [≤70 mg/dL]),[7]; any group,No hypoglycaemia TEAEs
same,AEs of acute or chronic pancreatitis,[7]; during the study,No AEs of acute or chronic pancreatitis were reported
same,Deaths,[7]; during the study,No deaths
same,Any TEAE,[7]; [17],129 (82.2) n (%)
same,Any TEAE leading to discontinuation,[7]; [17],21 (13.4) n (%)
same,Injection-site reaction,[7]; [17],10 (6.4) n (%)
same,SAEs: Any,[7]; [17],8 (5.1) n (%)
same,SAEs: GI disorders,[7]; [17],1 (0.6) n (%)
same,"SAEs: Injury, poisoning and procedural complications",[7]; [17],2 (1.3) n (%)
same,"SAEs: Neoplasms: benign, malignant and unspecified",[7]; [17],2 (1.3) n (%)
same,SAEs: Nervous system disorders,[7]; [17],2 (1.3) n (%)
same,SAEs: Psychiatric disorders,[7]; [17],1 (0.6) n (%)
same,TEAE: Diarrhoea,[7]; [17],28 (17.8) n (%)
same,TEAE: GI disorders,[7]; [17],86 (54.8) n (%)
same,TEAE: Nausea,[7]; [17],61 (38.9) n (%)
same,TEAE: Vomiting,[7]; [17],38 (24.2) n (%)
same,Body weight at Week 17,[8]; [13],89.98 (18.12) kg
same,Body weight at Week 17,[8]; [14],91.87 (15.31) kg
same,Body weight at Week 17,[8]; [15],85.72 (15.58) kg
same,Body weight at Week 17,[8]; [16],89.26 (16.49) kg
same,Mean daily glucose at Week 17,[9]; 8 mg once monthly sc,8.76 (2.13) mmol/L
same,Mean daily glucose at Week 17,[9]; 12 mg once monthly sc,8.89 (2.50) mmol/L
same,Mean daily glucose at Week 17,[9]; 16 mg once monthly sc,8.49 (1.43) mmol/L
